# Measured values as given in paper PMC7610535 (Nature chemical biology, 2020).
# What was measured:
# AURORA-A [1] = biological target: T1, AURORA-A (Homo sapiens, UniProt O14965); assay: AURORA-A-NanoLuc target engagement assay; type: binding; details: AURORA-A vs AURORA-B, depending on experimental conditions (BRET, Kinobeads)
# T1 sequence (O14965 1-403): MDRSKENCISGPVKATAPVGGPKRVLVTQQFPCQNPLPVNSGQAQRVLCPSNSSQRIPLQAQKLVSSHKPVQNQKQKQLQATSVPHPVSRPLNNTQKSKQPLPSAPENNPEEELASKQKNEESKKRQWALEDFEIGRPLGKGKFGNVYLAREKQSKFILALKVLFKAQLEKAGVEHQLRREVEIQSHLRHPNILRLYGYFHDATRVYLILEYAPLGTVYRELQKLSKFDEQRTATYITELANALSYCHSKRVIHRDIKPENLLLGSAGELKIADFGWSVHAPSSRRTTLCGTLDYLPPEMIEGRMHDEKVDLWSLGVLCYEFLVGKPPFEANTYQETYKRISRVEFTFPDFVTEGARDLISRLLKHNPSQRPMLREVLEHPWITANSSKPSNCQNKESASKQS
# IMR5 cells = assay: BrdU/PI flow cytometry, cell cycle distribution of IMR5 cells; type: cell-based, human; details: IMR5 cells without ectopic AURORA-A, 1 µM, 18 hours
# Method in brief: (§1)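 Cells were pulsed with 10 µM BrdU for 1 h, washed in ice-cold PBS and fixed overnight in 80% ethanol at −20 °C. After a 1% BSA/PBS-T wash, they were stained 30 min at 37 °C with RNase A (24 µg/ml) and propidium iodide (54 µM), then analysed by flow cytometry. For IMR5, the EtOH-treated cells of the doxycycline-inducible line served as the non-overexpressing cells.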
# MV4-11 cells = assay: BrdU/PI flow cytometry, cell cycle distribution of MV4-11 cells; type: cell-based, human; details: 1 µM, 12 hours
# Method in brief: as §1
# AURORA-A [2] = biological target: T1, AURORA-A; assay: Immunoblot of AURORA-A in compound-treated MV4-11 cells; type: cell-based
# AK2 = AK2 (Homo sapiens, UniProt P54819); assay: Kinobead selectivity profiling: AK2; type: binding
compound,measurement,setting,value
"COc1cc(Nc2ncc3c(n2)-c2ccc(Cl)cc2C(c2c(F)cccc2OC)=NC3)ccc1C(=O)O [Alisertib, alisertib, reference compound]",difference of affinities for AURORA-A and AURORA-B,AURORA-A [1],3- to 50 fold
same,cell cycle distribution,IMR5 cells,led to G2/M arrest
same,cell cycle distribution,MV4-11 cells,almost all cells arrested in G2/M
same,reduction of steady-state AURORA-A levels (in words),AURORA-A [2],"did not decrease AURORA-A levels, but instead substantially increased it"
same,Kd,AK2,215 nM
